Compound activity: PubChem BioAssay, Broad Institute
SIRT5 block: blocks human SIRT5 desuccinylation of peptide; Q9NXA8; Purified SirT5, succinyl-peptide AMC, trypsin-coupled fluorescence; inhibition, % at 15 µM; actives 1.1% (n = 330,000); in the data active = inhibition above about 15%; inconclusive = no clear call, values can overlap the other calls
Target sequence (Q9NXA8 whole entry, looked up): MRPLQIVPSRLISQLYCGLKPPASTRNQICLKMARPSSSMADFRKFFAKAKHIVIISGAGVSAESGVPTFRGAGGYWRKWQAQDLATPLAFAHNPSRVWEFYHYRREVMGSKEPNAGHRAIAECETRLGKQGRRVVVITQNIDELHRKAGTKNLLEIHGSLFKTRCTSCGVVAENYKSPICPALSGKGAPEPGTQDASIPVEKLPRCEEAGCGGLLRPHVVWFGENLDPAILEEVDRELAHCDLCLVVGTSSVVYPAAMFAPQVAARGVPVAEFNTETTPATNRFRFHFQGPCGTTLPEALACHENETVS
E-selectin induc: E-selectin induction on HUVECs. P16581. HUVEC E-selectin immunofluorescence imaging; normalized: neutral wells 0, TNF-alpha wells 100. activation, % at 7.58 µM. actives 0.37% (n = 260,000). AID 686992;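 active = mean E-selectin-positive cell signal at least 10% of the positive control, reached in at least 60% of replicates, without over 20% cell loss; inconclusive = no rule given, readout overlaps actives, possibly toxicity-flagged; inactive = the rest, including those meeting only one limit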
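Material: HUVEC primary endothelial cells; Amount: 3,000 cells per well; Dosing: single concentration; Medium: EGM-2 growth medium on 0.1% gelatin-coated wells; Read-out basis: percent E-selectin-positive cells; Signal: immunofluorescence imaging; Control set: TNF-alpha, DMSO.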
DENV2 CPE rescue: protects cells from dengue virus 2 cytopathic effect. DENV2-infected cells, cytopathic effect rescue, plate reader. CPE inhibition, % at 9.99 µM. actives 1.7% (n = 350,000). AID 651640; in the data active = CPE inhibition above about 20%, passing the limit was not always enough; inconclusive = no clear call, values can overlap the other calls; tested in BHK-21 cells;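 also: 0% = median of neutral control wells and 100% = median of positive control wells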
Numbers without * were called inactive; ? = inconclusive; . = no result given. Rows were chosen to be rich in hits. Some 2.8% of all compounds tested hit in one or more screens of this group.

SMILES | SIRT5 block | E-selectin induc | DENV2 CPE rescue
Cc1ccc(-c2ccc([C@@H]3[C@@H](CO)N4CCCCN(C(=O)Nc5cccc(F)c5)C[C@@H]34)cc2)cc1 | 17.5* | -0.6 | -2.9
C[C@@H]1CN([C@H](C)CO)C(=O)c2cc(NS(C)(=O)=O)ccc2O[C@@H]1CN(C)S(=O)(=O)c1ccccc1 | . | -0.1 | .
COc1ccc(S(=O)(=O)N(C)C[C@@H]2Oc3ccc(NC(=O)CCC(F)(F)F)cc3CC(=O)N([C@@H](C)CO)C[C@H]2C)cc1 | 1.2 | -0.1 | 25.4*
CCC(SC1=NCCS1)C(=O)Nc1ccc(S(N)(=O)=O)cc1 (stereo unspecified) | -0.3 | . | 26.0*
Cc1cccc(C)c1NC(=O)CN(Cc1ccccc1)Cc1ccccc1 | 34.4* | -0.1 | 2.3
Fc1ccccc1Cc1noc(CN2CCCC(CN3CCOCC3)C2)n1 (stereo unspecified) | 21.7* | 1.4 | 11.9
COCC(=O)N(C)C[C@H]1Oc2ncc(C#C[C@@H](C)O)cc2C(=O)N([C@@H](C)CO)C[C@H]1C | -4.9 | -0.3 | -3.9
C/C=C/c1ccc([C@H]2[C@@H](CO)N(CC3CCCC3)[C@@H]2CNC(=O)NC(C)C)cc1 | 5.6 | -0.2 | -8.5
CC(=O)N(C)C[C@H]1Oc2cc(-c3cccc(C#N)c3)ccc2S(=O)(=O)N([C@@H](C)CO)C[C@H]1C | -2.9 | 0.3 | -6.0
COc1ccc(NC(=O)N(C)C[C@H]2OCCCC[C@@H](C)Oc3ccc(NC(=O)CCC(F)(F)F)cc3C(=O)N([C@@H](C)CO)C[C@@H]2C)cc1 | 3.4 | 0.0 | -9.4
COc1ccc(C)cc1NC(=O)c1ccc(OC(F)F)cc1 | 0.6 | . | -4.5
COC(=O)N/N=C/c1cn(Cc2ccccc2Cl)c2ccccc12 | 0.4 | 0.2 | -0.7
O=C1CN(C(=O)NCC(=O)N[C@H](C(=O)O)c2ccccc2)c2ccccc2N1 | 18.0* | . | 9.4
CC(=O)NCCCC[C@@H]1NC(=O)[C@@H]2C[C@H](C(=O)O)[C@H](c3ccc(O)cc3)N2C1=O | -2.2 | . | 4.7
Cc1noc(C)c1NC(=O)NCC[C@H]1CC[C@H](NC(=O)Nc2cccc(Cl)c2)[C@@H](CO)O1 | -1.9 | 0.0 | -1.3
O=C(c1cccc(F)c1)N1CC[C@@H]2[C@H]1c1cc(C#Cc3cccc(F)c3)ccc1N[C@@H]2CO | -2.6 | 0.4 | -4.2
O=C(C[C@H]1CC[C@H]2[C@@H](COC[C@H](O)CN2CCC(F)(F)F)O1)NCc1ccc(Oc2ccccc2)cc1 | . | 0.1 | -0.7
CO[C@H]1CN(C)C(=O)c2ccc(NC(=O)CC(F)(F)F)cc2OC[C@@H](C)N(C(=O)C2CC2)C[C@@H]1C | 1.4 | 0.1 | 2.8
O=C([C@@H]1[C@@H](CO)[C@@H]2Cn3c(ccc(-c4ccccc4F)c3=O)[C@H]1N2C(=O)C1CC1)N1CCOCC1 | -11.3 | -0.4 | -2.1
CCOC(=O)C1(C)CCCN1C(=O)c1cccc(OC)c1 (stereo unspecified) | . | -0.1 | -11.8
CCc1ccc(N2CC(C(=O)Nc3ccc(F)cc3)CC2=O)cc1 (stereo unspecified) | 0.9 | 41.6* | -0.8
CC(=O)N1c2ccc(S(=O)(=O)NCCC(=O)NC3CCC(C)CC3)cc2CC1C (stereo unspecified) | 44.4* | . | -4.8
C[C@@H]1CCCCO[C@@H](CN(C)C(=O)C2CCCCC2)[C@@H](C)CN([C@H](C)CO)C(=O)c2cc(NS(=O)(=O)c3ccc(F)cc3)ccc2O1 | 1.0 | 0.1 | .
C[C@H]1CN([C@@H](C)CO)C(=O)Cc2cc(NC(=O)CCCN(C)C)ccc2O[C@H]1CN(C)S(=O)(=O)c1ccc(F)cc1 | 0.7 | 0.0 | 13.9
CCc1ccccc1NC(=O)c1cccc(NC(=O)/C=C/c2ccco2)c1 | . | -0.5 | .
SMILES | SIRT5 block | E-selectin induc | DENV2 CPE rescue
C[C@@H]1CN([C@@H](C)CO)C(=O)c2cc(NC(=O)CCN3CCOCC3)ccc2O[C@@H]1CN(C)S(=O)(=O)c1ccc(F)cc1 | -1.8 | 0.1 | 3.7
C[C@@H]1CN([C@H](C)CO)S(=O)(=O)c2ccc(C#Cc3ccccc3F)cc2O[C@@H]1CN(C)C | 0.4 | 0.3 | -3.8
CCNC(=O)C[C@H]1CC[C@@H]2[C@H](COc3ccc(NC(=O)C4CCOCC4)cc3C(=O)N2C)O1 | 1.4 | 0.0 | 5.7
COc1ccc2c3c([nH]c2c1)[C@@H](CO)N(S(C)(=O)=O)CC31CCN(C(=O)Cc2cccnc2)CC1 | -0.1 | 0.4 | 7.5
CC(C)NC(=O)Nc1ccc2c(c1)CC(=O)N([C@@H](C)CO)C[C@@H](C)[C@H](CN(C)C(=O)Nc1ccccc1)O2 | -0.9 | -0.2 | 13.6
Cc1ccc(S(=O)(=O)N(C)C[C@@H]2Oc3ccc(NC(=O)c4ccncc4)cc3C(=O)N([C@H](C)CO)C[C@H]2C)cc1 | -3.8 | 2.2 | 30.6*
COc1ccc(NC(=O)N[C@@H]2CC[C@@H](CCNC(=O)Cc3ccncc3)O[C@H]2CO)cc1 | -0.4 | -0.4 | -2.1
CCNC(=O)Nc1ccc2c(c1)C(=O)N(C)[C@H]1CC[C@H](CC(=O)NCc3cccc(F)c3)O[C@H]1CO2 | . | -0.1 | -3.7
C[C@H](CO)N1C[C@H](C)[C@H](CN(C)Cc2ccc(-c3ccccc3)cc2)OCc2ccccc2-c2ccccc2C1=O | 19.3* | -0.1 | 5.5
O=C(N[C@H]1CC[C@@H](CCNS(=O)(=O)c2ccc(Cl)cc2)O[C@@H]1CO)c1cccc(F)c1 | -0.9 | -0.9 | -8.5
Cc1cccc(NC(=O)Nc2ccccn2)c1C | -1.6 | 11.7 | 0.1
COc1cccc(NC(=O)CN(C)CC(=O)NCc2ccco2)c1 | 16.9* | 0.0 | -0.7
Cn1c(SCc2nc(-c3ccc(Cl)cc3)no2)nnc1-c1ccccc1 | -3.2 | . | .
CC(=O)Nc1ccc2c(c1)C(=O)N(C)[C@@H]1CC[C@@H](CC(=O)N3CCc4ccccc4C3)O[C@@H]1CO2 | . | -0.1 | 4.7
C[C@H]1CN([C@@H](C)CO)C(=O)Cc2cc(NS(=O)(=O)c3ccc(F)cc3)ccc2O[C@H]1CN(C)S(=O)(=O)c1ccc(Cl)cc1 | . | 198.3* | -3.2
C[C@H](CO)N1C[C@H](C)[C@@H](CN(C)CC2CCCCC2)Oc2ccc(NS(=O)(=O)c3ccc(Cl)cc3)cc2CC1=O | 17.7* | -11.1 | 7.9
CN(C)c1ccc2c(c1)[C@@H]1C[C@@H](CC(=O)NCc3ccc(-c4ccccc4)cc3)O[C@H](CO)[C@@H]1O2 | . | -0.3 | 17.1
N#Cc1ccc(-c2ccc3c(c2)[C@@H]2[C@@H](CCN2C(=O)c2ccc(F)cc2)[C@@H](CO)N3)cc1 | . | 0.5 | -18.6
O=C(N[C@@H]1CC[C@H](CCNC(=O)C2CCCC2)O[C@H]1CO)c1ccccn1 | 2.3 | 0.0 | 16.7
COCC(=O)N1C[C@@H]2[C@H](c3ccccc31)[C@H](CO)N2C(=O)C1CCCC1 | -0.8 | -0.4 | -5.5
